Reference: publication PMC9170026 (Proceedings of the National Academy of Sciences of the …, 2022)
Read-outs that look alike come from different tables or passages of the source.

What was measured:
[1] = test system: MAP3K1-WT–induced p-IKKβ; test: Western blot of MAP3K1-WT transfected HeLa cells; type: cell-based
[2] = test system: 328 kinase-associated peptides that correspond to 254 kinases; test: KiNativ kinome profiling dose-response in PANC1 lysate; type: binding; conditions: PANC1 cell lysates, 1.25-10 μM
How it was run: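 KiNativ kinome profiling done as a dose-response in PANC1 cells. Test compound was used at 1.25, 2.5, 5, 7.5 and 10 μM. Each kinase inhibited was recorded at each concentration.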

[3] = test system: TNF-α–induced MAP3K1-IKKβ–mediated NF-κB activity; test: HeLa luciferase reporter under NF-κB response element; type: cell-based
[4] = biological target: T1, IKKβ (Homo sapiens, UniProt O14920); test: 10-point dose-response IKKβ kinase activity assay; type: biochemical
T1 sequence (O14920 1-756): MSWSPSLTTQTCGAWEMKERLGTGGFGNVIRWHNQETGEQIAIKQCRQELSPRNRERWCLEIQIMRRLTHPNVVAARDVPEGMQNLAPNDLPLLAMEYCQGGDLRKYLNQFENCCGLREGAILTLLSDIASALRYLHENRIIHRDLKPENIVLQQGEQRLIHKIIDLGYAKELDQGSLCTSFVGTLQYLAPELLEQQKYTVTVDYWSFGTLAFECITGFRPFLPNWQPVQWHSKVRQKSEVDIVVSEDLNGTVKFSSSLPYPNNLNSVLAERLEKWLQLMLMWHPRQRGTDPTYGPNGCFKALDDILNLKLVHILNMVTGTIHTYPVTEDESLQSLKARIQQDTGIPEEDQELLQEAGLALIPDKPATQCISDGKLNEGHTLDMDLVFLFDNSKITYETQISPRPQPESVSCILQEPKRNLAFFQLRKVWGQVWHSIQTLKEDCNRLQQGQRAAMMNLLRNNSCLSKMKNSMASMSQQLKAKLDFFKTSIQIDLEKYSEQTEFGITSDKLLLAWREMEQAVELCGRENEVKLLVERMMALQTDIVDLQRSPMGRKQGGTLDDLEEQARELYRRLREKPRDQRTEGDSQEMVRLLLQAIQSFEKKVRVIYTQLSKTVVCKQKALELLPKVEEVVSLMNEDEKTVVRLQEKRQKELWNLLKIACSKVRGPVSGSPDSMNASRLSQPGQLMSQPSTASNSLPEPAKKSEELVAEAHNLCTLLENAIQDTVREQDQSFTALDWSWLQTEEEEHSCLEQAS

[5] = Oral and intravenous dose pharmacokinetic studies in mice; conditions: mouse, in vivo
[6] = biological target: T1, IKKβ; test: KinomeSCAN binding to IKKβ
[7] = Metabolic stability in human liver S9 fraction; type: in vitro ADME
[8] = test system: p-IKKβ; test: p-IKKβ levels in MiaPaCa2 cells; type: cell-based; conditions: Homo sapiens, MIA PaCa-2, read-out: IC50 for reduction of p-IKKβ levels
[9] = test system: NF-κB pathway proteins; test: Western blot of NF-κB pathway proteins in MiaPaCa2 cells, 6 h; type: cell-based, human; conditions: MiaPaCa2, 6h, dose-response
[10] = test system: T3M4 orthotopic pancreatic tumors; test: T3M4 orthotopic xenograft model; type: in vivo, athymic nude mice; conditions: 40 mg/kg, by mouth
[11] = test system: TNF-α–induced MAP3K1-IKKβ–mediated NF-κB activation; type: cell-based; conditions: MAP3K1-WT transfected HeLa, TNF-α 20 ng/mL, 6 h
[12] = biological target: MAP3K12; conditions: cited from earlier work
[13] = test system: TNF-α–induced IKKβ-mediated NF-κB activation; test: Dual luciferase assay-based screen of quinoxaline analogs; type: cell-based; conditions: relative to parent analog / 13-197
How it was run: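 Dual-luciferase NF-κB reporter screen of quinoxaline analogs against TNF-α–stimulated, IKKβ-mediated NF-κB activation. Two reference compounds, the parent quinoxaline and an allosteric IKKβ inhibitor, served as controls marking the ends of the activity range. n = 4, reported as average ± SEM. P values from a two-tailed Student's t test.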

Cn1cc(-c2cnc3ccc(NC(=O)Nc4ccc(F)c(Br)c4)cc3n2)cn1 [39-100]
MAP3K1-WT–induced p-IKKβ [1]: inhibited | kinome selectivity [2]: selectively inhibits MAP3K1 | inhibition of TNF-α–induced NF-κB reporter activity [3]: selectively inhibited | in vitro IKKβ enzymatic inhibition [4]: inactive | improvement in oral bioavailability over 13-197 [5]: ~12 fold | in vitro IKKβ binding [6]: did not bind | in vitro IKKβ binding ([6]; listed as IKAM-1): inactive | improvement of t1/2 (stability) over 13-197 [7]: ~8 fold | major metabolites ([7]; 2h post-incubation): demethylated, glucuronidated, and sulfated products | IC50 [8]: 2.3 ± 0.2 µM | Bcl-xL levels [9]: no change in Bcl-xL | IκBα phosphorylation [9]: inhibited IκBα phosphorylation in a dose-dependent manner | Ki67 and CD31+ tumor cells vs vehicle [10]: reduced Ki67 and CD31^+ tumor cells | p-IKKβ expression in tumors (IHC) vs vehicle [10]: reduced expression of p-IKKβ | inhibition of TNF-α–induced MAP3K1-IKKβ–mediated NF-κB activation [11]: inhibited

CC(C)n1nc(-c2cnc(N)c(OC(F)(F)F)c2)cc1C1[C@H]2CN(C3COC3)C[C@@H]12 (some centres unmarked) [DLK-In-1]
Ki [12]: 0.003 µM

Cn1cc(-c2cnc3ccc(NC(=O)Nc4ccc(Br)cc4)cc3n2)cn1 [analog 5]
inhibition of TNF-α–induced IKKβ-mediated NF-κB activity (SAR screen) [13]: improved activity

Cn1cc(-c2cnc3ccc(NC(=O)Nc4ccccc4Br)cc3n2)cn1 [analog 13]
inhibition of TNF-α–induced IKKβ-mediated NF-κB activity (SAR screen) [13]: reduced the activity

Cn1cc(-c2cnc3ccc(NC(=O)Nc4cccc(Br)c4)cc3n2)cn1 [compound 12]
improvement of t1/2 (stability) over 13-197 [7]: four-fold better | inhibition of TNF-α–induced IKKβ-mediated NF-κB activity (SAR screen) [13]: further improved the activity | Bcl-xL levels [9]: no change in Bcl-xL | IκBα phosphorylation [9]: inhibited IκBα phosphorylation in a dose-dependent manner | Mcl-1 levels [9]: robust reduction in Mcl-1 levels
